Source: ChEMBL document CHEMBL1146236, “Antineoplastic agents. 560. Isolation and structure of kitastatin 1 from an Alaskan Kitasatospora sp” (2007)
Converted amounts (≈) assume the structure as drawn.

Tests used:
[1] = test system: Micrococcus luteus; assay: Antibacterial activity against Micrococcus luteus Presque Isle 456; type: functional
Procedure, shortened: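 Broth microdilution susceptibility test per NCCLS standards, strain Presque Isle 456. Compound reconstituted in sterile DMSO, diluted in the appropriate medium immediately before testing. MIC taken as the lowest concentration giving complete inhibition of visible growth (optically clear).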

[2] = test system: BXPC-3; assay: Growth inhibition of human BXPC3 cells after 48 hrs by sulforhodamine B assay; type: functional; conditions: BXPC-3, 48 h
Procedure, shortened: (§1)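 Cells in 5% fetal bovine serum/RPMI1640 were seeded and preincubated 24 h, then exposed to serial compound dilutions for 48 h. Plates were TCA-fixed, stained with sulforhodamine B and read by microplate reader. ED50 (concentration giving 50% reduction in net protein increase) was calculated from optical density data.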

[3] = test system: MCF7; assay: Growth inhibition of human MCF7 cells after 48 hrs by sulforhodamine B assay; type: functional; conditions: MCF7, 48 h; procedure, shortened: as §1
[4] = test system: SF-268; assay: Growth inhibition of human SF268 cells after 48 hrs by sulforhodamine B assay; type: functional; conditions: SF-268, 48 h; procedure, shortened: as §1
[5] = test system: NCI-H460; assay: Growth inhibition of human NCI-H460 cells after 48 hrs by sulforhodamine B assay; type: functional; conditions: NCI-H460, 48 h; procedure, shortened: as §1
[6] = test system: KM-20L2; assay: Growth inhibition of human KM20L2 cells after 48 hrs by sulforhodamine B assay; type: functional; conditions: KM-20L2, 48 h; procedure, shortened: as §1
[7] = test system: DU-145; assay: Growth inhibition of human DU145 cells after 48 hrs by sulforhodamine B assay; type: functional; conditions: DU-145, 48 h; procedure, shortened: as §1
[8] = test system: P388; assay: Growth inhibition of mouse P388 cells after 48 hrs by Coulter particle counting; conditions: P388, 48 h, read-out: ED50 (the source's name)
[9] = test system: Cryptococcus neoformans; assay: Antifungal activity against Cryptococcus neoformans ATCC 90112; type: functional
Procedure, shortened: (§2)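 Broth microdilution susceptibility testing, following NCCLS reference methods (M7-A5 for bacteria, M27-A2 for yeasts). Compounds reconstituted in sterile DMSO and diluted in the appropriate medium just before testing. MIC was the lowest concentration giving complete inhibition of visible growth (optically clear).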

[10] = test system: Enterococcus faecalis; assay: Antibacterial activity against Enterococcus faecalis ATCC 29212; type: functional; procedure, shortened: as §2

MIC [1]	Structure (SMILES)	GI50 [2]	GI50 [3]	GI50 [4]	GI50 [5]	GI50 [6]	GI50 [7]	EC50 [8]	MIC [9]	MIC [10]
64000 ng/mL (≈ 87200 nM)	CCC(C)[C@@H]1OC(=O)[C@H](C)OC(=O)[C@@H](NC(=O)c2cccc(NC=O)c2O)[C@@H](C)OC(=O)[C@H](C(C)C)OC(=O)C(C)(C)C(=O)[C@H](CC(C)C)NC1=O (stereo not given in full)	1200 ng/mL (≈ 1640 nM)	0.64 ng/mL (≈ 0.872 nM)	16 ng/mL (≈ 21.8 nM)	0.63 ng/mL (≈ 0.859 nM)	0.58 ng/mL (≈ 0.79 nM)	< 0.1 ng/mL	33 ng/mL (≈ 45 nM)		
	CCC(C)[C@@H]1OC(=O)[C@H](C)OC(=O)[C@@H](NC(=O)c2cccc(N)c2O)[C@@H](C)OC(=O)[C@H](CC(C)C)OC(=O)C(C)(C)C(=O)[C@H](CC(C)C)NC1=O (stereo not given in full) [KITASTATIN]	6.6 ng/mL (≈ 9.17 nM)	4 ng/mL (≈ 5.56 nM)	3.5 ng/mL (≈ 4.86 nM)	< 1 ng/mL	2.4 ng/mL (≈ 3.33 nM)	2.6 ng/mL (≈ 3.61 nM)	45 ng/mL (≈ 62.5 nM)	64000 ng/mL (≈ 88900 nM)	64000 ng/mL (≈ 88900 nM)
	CCC(C)[C@@H]1OC(=O)[C@H](C)OC(=O)[C@@H](NC(=O)c2cccc(NC=O)c2O)[C@@H](C)OC(=O)[C@H](CC(C)C)OC(=O)C(C)(C)C(=O)[C@H](CC(C)C)NC1=O (stereo not given in full) [RESPIRANTIN]	470 ng/mL (≈ 628 nM)	0.6 ng/mL (≈ 0.802 nM)	1.6 ng/mL (≈ 2.14 nM)	0.6 ng/mL (≈ 0.802 nM)	0.6 ng/mL (≈ 0.802 nM)	0.18 ng/mL (≈ 0.241 nM)	3.7 ng/mL (≈ 4.95 nM)	2000 ng/mL (≈ 2670 nM)	
